The values that follow come from paper PMC12409571 (ACS Omega, 2025).

In assay [1] the target is T1, human TRPA1 (Homo sapiens, UniProt O75762). The assay can be described thus: Whole-cell patch clamp of TRPA1 currents in HEK293T cells. In kind it is cell-based. (In patch-clamp work, channel activity is measured electrically.)
Assay [2] addresses T1, human TRPA1. The assay can be described thus: Cell-attached single-channel recordings of TRPA1 in HEK293T cells. Type of assay: cell-based. As to conditions: −60 mV; 100 μM AITC alone, or with 5 μM PHL-B.
The target in assay [3] is human TRPV1 (Homo sapiens, UniProt Q8NER1). The assay can be described thus: Compound selectivity fluorescence-based Ca2+ assay, capsaicin-stimulated TRPV1. Type of assay: cell-based. Conditions: 10 μM capsaicin; PHL-B 0.1-10 μM; capsazepine 1 μM.
Chain of human TRPV1 (Q8NER1 whole entry): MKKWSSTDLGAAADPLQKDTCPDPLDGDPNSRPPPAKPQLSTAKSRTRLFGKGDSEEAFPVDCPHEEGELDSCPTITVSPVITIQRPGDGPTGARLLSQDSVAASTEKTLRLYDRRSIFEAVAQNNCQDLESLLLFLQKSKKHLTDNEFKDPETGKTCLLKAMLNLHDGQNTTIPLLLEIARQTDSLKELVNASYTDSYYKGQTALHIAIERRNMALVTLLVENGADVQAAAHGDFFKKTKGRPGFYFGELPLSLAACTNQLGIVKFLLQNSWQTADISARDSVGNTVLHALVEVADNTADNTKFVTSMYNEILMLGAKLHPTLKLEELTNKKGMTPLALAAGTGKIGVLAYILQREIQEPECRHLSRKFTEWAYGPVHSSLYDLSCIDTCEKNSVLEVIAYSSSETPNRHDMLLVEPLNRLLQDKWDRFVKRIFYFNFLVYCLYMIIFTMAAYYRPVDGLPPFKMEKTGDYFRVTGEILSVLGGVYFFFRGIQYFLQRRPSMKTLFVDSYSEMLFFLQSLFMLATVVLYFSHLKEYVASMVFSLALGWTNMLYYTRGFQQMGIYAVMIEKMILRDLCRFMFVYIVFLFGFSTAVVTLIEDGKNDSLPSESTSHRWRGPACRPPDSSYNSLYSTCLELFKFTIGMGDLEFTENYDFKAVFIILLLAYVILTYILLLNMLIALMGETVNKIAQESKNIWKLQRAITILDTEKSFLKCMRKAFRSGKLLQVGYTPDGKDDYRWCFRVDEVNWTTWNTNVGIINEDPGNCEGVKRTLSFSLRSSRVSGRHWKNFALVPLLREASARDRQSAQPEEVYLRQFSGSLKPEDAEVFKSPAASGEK
Assay [4] has as its system TRPA1 channels. As to conditions: read-out: EC50 (activation of TRPA1 channels); cited from earlier work.
The target in assay [5] is rat TRPM8 (Rattus norvegicus, UniProt Q8R455). The assay can be described thus: Compound selectivity fluorescence-based Ca2+ assay, menthol-stimulated TRPM8. Type of assay: cell-based. Conditions: 30 μM menthol; PHL-B different concentrations; sesamin 20 μM. In short, it runs like this: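 HEK293T cells were cotransfected with rat TRPM8 and GCaMP6s and assayed after 48 h with GCaMP6s fluorescence. Channels were activated with 30 μM menthol; 20 μM sesamin served as the reference inhibitor. Read-out F/F0; N = 3–5 independent experiments.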
Chain of rat TRPM8 (Q8R455 whole entry): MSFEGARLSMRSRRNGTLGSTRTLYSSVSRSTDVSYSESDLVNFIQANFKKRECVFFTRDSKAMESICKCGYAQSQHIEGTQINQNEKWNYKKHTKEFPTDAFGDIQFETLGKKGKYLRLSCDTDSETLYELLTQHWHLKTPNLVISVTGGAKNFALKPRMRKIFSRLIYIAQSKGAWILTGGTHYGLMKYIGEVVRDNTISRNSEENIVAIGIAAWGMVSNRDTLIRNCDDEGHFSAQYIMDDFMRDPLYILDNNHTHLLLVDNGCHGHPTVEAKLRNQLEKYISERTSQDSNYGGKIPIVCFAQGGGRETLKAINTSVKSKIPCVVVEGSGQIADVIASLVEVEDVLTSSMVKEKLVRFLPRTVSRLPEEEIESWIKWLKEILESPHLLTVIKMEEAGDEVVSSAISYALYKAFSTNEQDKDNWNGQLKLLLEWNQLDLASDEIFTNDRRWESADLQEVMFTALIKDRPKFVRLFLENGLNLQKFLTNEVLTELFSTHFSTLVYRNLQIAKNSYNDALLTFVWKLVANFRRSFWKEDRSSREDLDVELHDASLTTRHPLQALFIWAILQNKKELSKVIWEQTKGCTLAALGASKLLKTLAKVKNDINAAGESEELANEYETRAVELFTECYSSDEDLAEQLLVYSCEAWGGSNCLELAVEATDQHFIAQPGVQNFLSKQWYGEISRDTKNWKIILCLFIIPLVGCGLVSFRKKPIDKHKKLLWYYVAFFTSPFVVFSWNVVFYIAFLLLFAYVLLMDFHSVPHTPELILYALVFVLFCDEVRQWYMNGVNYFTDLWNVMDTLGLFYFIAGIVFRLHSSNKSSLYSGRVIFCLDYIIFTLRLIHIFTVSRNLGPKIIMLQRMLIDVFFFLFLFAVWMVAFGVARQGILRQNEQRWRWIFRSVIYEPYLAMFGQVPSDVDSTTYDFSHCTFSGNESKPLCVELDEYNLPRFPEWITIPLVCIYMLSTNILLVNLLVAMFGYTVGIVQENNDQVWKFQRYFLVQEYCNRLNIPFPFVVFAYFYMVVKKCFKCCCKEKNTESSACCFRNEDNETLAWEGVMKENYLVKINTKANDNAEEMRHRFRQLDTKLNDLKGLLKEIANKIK

[6] abbreviates: 100 μM AITC alone, or 100 μM AITC + 5 μM PHL-B, voltage ramp.

Molecules are shown by their SMILES.

T1 sequence (O75762 whole entry): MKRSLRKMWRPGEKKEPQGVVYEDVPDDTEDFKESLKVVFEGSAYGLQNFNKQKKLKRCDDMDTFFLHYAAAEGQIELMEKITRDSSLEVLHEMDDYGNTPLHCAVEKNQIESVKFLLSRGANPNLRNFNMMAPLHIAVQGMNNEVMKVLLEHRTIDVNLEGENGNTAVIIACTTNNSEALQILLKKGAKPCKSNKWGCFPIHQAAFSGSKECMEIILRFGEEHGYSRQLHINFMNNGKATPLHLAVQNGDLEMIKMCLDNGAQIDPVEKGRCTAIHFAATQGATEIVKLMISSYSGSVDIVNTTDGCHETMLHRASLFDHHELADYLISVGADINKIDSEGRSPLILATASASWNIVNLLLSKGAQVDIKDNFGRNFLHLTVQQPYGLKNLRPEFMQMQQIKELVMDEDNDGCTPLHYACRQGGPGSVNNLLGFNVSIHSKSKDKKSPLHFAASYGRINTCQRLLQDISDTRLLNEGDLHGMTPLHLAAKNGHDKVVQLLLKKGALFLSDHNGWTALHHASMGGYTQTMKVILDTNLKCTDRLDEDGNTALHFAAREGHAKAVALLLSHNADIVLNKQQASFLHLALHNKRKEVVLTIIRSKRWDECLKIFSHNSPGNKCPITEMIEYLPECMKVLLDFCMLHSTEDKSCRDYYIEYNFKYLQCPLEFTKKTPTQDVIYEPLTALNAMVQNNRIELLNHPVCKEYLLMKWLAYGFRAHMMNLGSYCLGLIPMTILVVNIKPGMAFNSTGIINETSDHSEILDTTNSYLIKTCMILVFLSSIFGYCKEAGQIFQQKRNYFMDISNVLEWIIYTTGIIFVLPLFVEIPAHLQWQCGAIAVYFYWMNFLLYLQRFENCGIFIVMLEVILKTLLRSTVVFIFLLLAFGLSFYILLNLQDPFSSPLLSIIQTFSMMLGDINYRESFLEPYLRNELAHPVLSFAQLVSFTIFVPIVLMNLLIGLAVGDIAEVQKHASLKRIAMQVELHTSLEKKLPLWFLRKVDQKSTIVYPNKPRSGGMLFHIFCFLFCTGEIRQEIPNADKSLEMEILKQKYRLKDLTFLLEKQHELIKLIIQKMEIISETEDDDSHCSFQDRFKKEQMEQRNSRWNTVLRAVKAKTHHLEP

In the case of `C=CCN=C=S` [AITC, allyl isothiocyanate], in assay [1] (setting [6]), the “current density at +50 mV” value was determined as 30.5 ± 2.9 pA/pF and the “current density at −100 mV” value is reported as −91.73 ± 11.47 pA/pF. Besides, the “τoff (time course of recovery)” value in assay [1] (−60 mV, 100 μM AITC, or 100 μM AITC + 5 μM PHL-B) turned out to be 28.6 ± 3.4 ms. Besides, the “fold increase of channel open probability (PO) over basal” value in assay [2] is “approximately 150 fold”.

Take `Oc1cc2c(cc1O)CN(C(=S)NCCc1ccc(Cl)cc1)CCC2` [Capsazepine, capsazepine]: the “effect on capsaicin-induced normalized fluorescence (TRPV1)” value in assay [3] is “fully abolished”. The term EC50 denotes the concentration at which the effect is half-maximal. As for `CC(C)c1cc2c(c(O)c1O)[C@@]13CCCC(C)(C)[C@@H]1C[C@@H]2OC3=O` [carnosol], the EC50 in assay [4] is about 12 µM.

For the compound `c1cc2c(cc1[C@H]1OC[C@H]3[C@@H]1CO[C@@H]3c1ccc3c(c1)OCO3)OCO2` [sesamin], the “effect on menthol-induced Ca2+ influx (TRPM8)” value in assay [5] is listed as “practically inhibited all”.
